The target in experiment [1] is T1, Serine/threonine-protein kinase PknB (Mycobacterium tuberculosis, UniProt P9WI81).
T1 sequence (P9WI81 whole entry): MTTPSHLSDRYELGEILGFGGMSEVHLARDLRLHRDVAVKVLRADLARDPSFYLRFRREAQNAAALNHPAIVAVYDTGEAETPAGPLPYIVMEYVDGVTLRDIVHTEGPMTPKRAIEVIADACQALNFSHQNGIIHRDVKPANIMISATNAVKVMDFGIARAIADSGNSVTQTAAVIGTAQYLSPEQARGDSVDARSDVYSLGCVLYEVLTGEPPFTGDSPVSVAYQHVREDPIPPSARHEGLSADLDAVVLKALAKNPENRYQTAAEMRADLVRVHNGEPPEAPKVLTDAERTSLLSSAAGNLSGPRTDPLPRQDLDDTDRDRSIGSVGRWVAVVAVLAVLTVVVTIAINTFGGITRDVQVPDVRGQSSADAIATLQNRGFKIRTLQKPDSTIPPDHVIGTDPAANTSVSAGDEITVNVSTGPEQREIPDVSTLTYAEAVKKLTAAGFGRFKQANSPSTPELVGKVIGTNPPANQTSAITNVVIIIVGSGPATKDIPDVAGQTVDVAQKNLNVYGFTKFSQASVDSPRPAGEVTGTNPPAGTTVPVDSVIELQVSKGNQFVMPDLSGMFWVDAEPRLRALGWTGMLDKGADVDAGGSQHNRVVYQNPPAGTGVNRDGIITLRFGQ
As to the kind of experiment: Inhibition of Mycobacterium tuberculosis PknB.

In experiment [2] the test system is Mycobacterium tuberculosis. As to the kind of experiment: Anti-tubercular activity against Mycobacterium tuberculosis H37Rv by resazurin microtitre assay. The format is functional. Put shortly: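 Value is the minimum inhibitory concentration (MIC) found by the resazurin microtitre (REMA) method.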
On the technique in general: Alamar Blue is a resazurin reagent that responds to reducing activity.

Converted amounts (≈) assume the structure as drawn. A value given as a limit tells only on which side of the number the result lay.

For the molecule `NNC(=O)CC(=O)Nc1ccc(C(=O)O)cc1`, in experiment [1], affinity was put at a Ki of 3.86 µM. For the same molecule, in experiment [2], it took 12.5 µg/mL (≈ 52.7 µM) to inhibit growth (MIC). For `NNC(=O)CC(=O)Nc1ccc(F)c(Cl)c1`, in that order: 3.53 µM and 50 µg/mL (≈ 204 µM).

As for `NNC(=O)CC(=O)Nc1ccccc1[N+](=O)[O-]`, the affinity in experiment [1] corresponds to a Ki of 22.9 µM. The MIC (commonly the least concentration at which growth counts as inhibited) in experiment [2] is over 100 µg/mL. Consider `NNC(=O)CC(=O)Nc1cccc([N+](=O)[O-])c1`, for which the affinity in experiment [1], expressed as Ki, was 12.5 µM. In experiment [2], this molecule displayed an MIC of over 100 µg/mL. For `NNC(=O)CC(=O)Nc1ccc([N+](=O)[O-])cc1`, in that order: 10.8 µM and over 100 µg/mL. For `NNC(=O)CC(=O)Nc1ccc([N+](=O)[O-])cc1[N+](=O)[O-]`, in that order: 6.38 µM and over 100 µg/mL. For `NNC(=O)CC(=O)Nc1cc(Cl)cc(Cl)c1`, in that order: 7.68 µM and over 100 µg/mL.

As to `NNC(=O)CC(=O)Nc1ccc(Cl)c(Cl)c1`, in experiment [1], affinity was put at a Ki of 9.21 µM. In experiment [2], this molecule yielded an MIC of over 100 µg/mL. For `COc1ccc(OC)c(NC(=O)CC(=O)NN)c1`, in that order: 7.01 µM and over 100 µg/mL. For `COc1ccc(NC(=O)CC(=O)NN)c(OC)c1`, in that order: 5.25 µM and over 100 µg/mL. For `CCN(CC)c1ccc(NC(=O)CC(=O)NN)cc1`, in that order: 13.1 µM and 100 µg/mL (≈ 378 µM). `CCCCc1ccc(NC(=O)CC(=O)NN)cc1`: the Ki (usually the dissociation constant of the complex between target and ligand, obtained from inhibition or displacement) in experiment [1] stood at 26.5 µM. Also, the MIC in experiment [2] stood at 12.5 µg/mL (≈ 50.1 µM). Molecule `CCCc1ccc(NC(=O)CC(=O)NN)cc1` returned an inhibitory constant (Ki) in experiment [1] of 9.04 µM. The MIC in experiment [2] was 12.5 µg/mL (≈ 53.1 µM).

In turn, `NNC(=O)CC(=O)Nc1ccc(S(=O)(=O)O)cc1` returned a Ki in experiment [1] of 7.59 µM. Moreover, in experiment [2], the MIC was determined as 50 µg/mL (≈ 183 µM). For `NNC(=O)CC(=O)Nc1ccccc1C(=O)O`, in that order: 7.32 µM and 50 µg/mL (≈ 211 µM).

In the case of `NNC(=O)CC(=O)NCc1ccco1`, in experiment [1], the affinity, expressed as Ki, was 18.5 µM. The MIC in experiment [2] was over 100 µg/mL. With `NNC(=O)c1ccncc1` [ISONIAZID], in experiment [2], inhibition of growth (MIC) required 0.02 µg/mL (≈ 0.146 µM). On the same count and under the same terms, the value for `CO[C@H]1/C=C/O[C@@]2(C)Oc3c(C)c(O)c4c(O)c(c(/C=N/N5CCN(C)CC5)c(O)c4c3C2=O)NC(=O)/C(C)=C\C=C\[C@H](C)[C@H](O)[C@@H](C)[C@@H](O)[C@@H](C)[C@H](OC(C)=O)[C@@H]1C` [RIFAMPIN] was 0.01 µg/mL (≈ 0.0122 µM).

The values above are taken from ChEMBL document CHEMBL3352563, “Design, synthesis and molecular docking of substituted 3-hydrazinyl-3-oxo-propanamides as anti-tubercular agents” (Bioorg Med Chem Lett, 2014).
